Sampled rows, rich in hits. Any-hit rate of the full collection: about 1.2%.
NPR1 activator: GC-A (human) enzyme activation; HEK293 GC-A cells, cGMP TR-FRET, EC30 ANP; 0% at EC30 ANP, 100% saturating ANP; P16066; AID 1671463; 0.14% of 370,000 active; activation, % at 10 µM; in the data active = activation above about 40%
ASAP1 inh: ASAP1 ArfGAP inhibition. ASAP1-stimulated ARF1 GTP hydrolysis, GDP FP detection. inhibition, % at 16.5 µM. AID 624377. 0.19% of 360,000 active. Q9ULH1; in the data active = inhibition above about 25%;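 note: 0% = vehicle with enzyme and substrate and 100% = no enzyme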
ARFGAP1 inhibitor: rat ARFGAP1 inhibition; Q62848; Arfgap1-stimulated ARF1 GTP hydrolysis, GDP FP detection; inhibition, % at 16.5 µM; 0.26% of 360,000 active; AID 651572;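 active = inhibition above a per-plate limit, mean inhibition of low control wells plus 3 SD, cut at about 25% in these data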;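 note: 0% = DMSO wells with enzyme and 100% = wells lacking Arfgap1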
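Assay system: Rat Arfgap1 GAP domain (His6, aa 1-136), purified enzyme | Buffer or medium: HEPES 25 mM pH 7.5, NaCl 150 mM, MgCl2, DTT | Schedule: GTP hydrolysis reaction 2 h at 25 °C | Signal: FP of antibody-bound GDP Alexa 633 tracer, ex 620/em 688 nm | Measure: Percent inhibition of Arfgap1-stimulated GTP hydrolysis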
core dimer inh: HCV core protein dimerization inhibition | TR-FRET GST/Flag-core106 dimerization, 1536-well | inhibition, % at 5 µM | 0.33% of 300,000 active;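 active = inhibition above the mean of all tested compounds plus 3 SD, set per screening campaign, cut at about 45% in these data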
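assay system = GST-tagged and Flag-tagged HCV core protein residues 1-106 | controls = unlabelled core106 and no-GST-core106 wells | incubation = compound-protein-antibody incubation 4 h at 22.5 °C | probe or stimulus = Eu donor and XL665 acceptor anti-tag antibodies | read-out = % inhibition based on acceptor/donor emission ratio | signal = TR-FRET 671 and 617 nm emission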
CTSL1 counter: blocks F. hepatica cathepsin L1 in PFM18AAP counter-screen; recombinant F. hepatica cathepsin L1, Z-Leu-Arg-MCA fluorescence; inhibition, % at 5.96 µM; 0.49% of 300,000 active; AID 1906;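 active = inhibition above the mean of all tested compounds plus 3 SD, set per screening campaign, cut at about 17% in these data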;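 note: 0% = plate median of test compound wells and 100% = 1 µM Z-Phe-Ala-diazomethylketone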
GC-B act: GC-B (human) receptor activation | P20594 | HEK293-GC-B cells, CNP EC30, cGMP TR-FRET; 0% at EC30 CNP, 100% saturating CNP | activation, % at 10 µM | 0.11% of 370,000 active | AID 1920062;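 active = activation at 10 µM reaching about 35% in either raw or pattern-adjusted values, limit read from the data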
ARFGAP1 confirm: rat ARFGAP1 inhibition, confirmed | 30% of 890 active | inhibition, % at 16.5 µM | ARFGAP1-stimulated ARF1 GTP hydrolysis, GDP tracer FP | shares compounds with ARFGAP1 inhibitor;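 active = average inhibition over triplicates above the hit cutoff set in the earlier primary screen, cut at about 25% in these data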;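 note: 0% = Arfgap1 plus ARF1-GTP with DMSO and 100% = wells lacking Arfgap1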
Target sequence (Q62848 whole entry, looked up): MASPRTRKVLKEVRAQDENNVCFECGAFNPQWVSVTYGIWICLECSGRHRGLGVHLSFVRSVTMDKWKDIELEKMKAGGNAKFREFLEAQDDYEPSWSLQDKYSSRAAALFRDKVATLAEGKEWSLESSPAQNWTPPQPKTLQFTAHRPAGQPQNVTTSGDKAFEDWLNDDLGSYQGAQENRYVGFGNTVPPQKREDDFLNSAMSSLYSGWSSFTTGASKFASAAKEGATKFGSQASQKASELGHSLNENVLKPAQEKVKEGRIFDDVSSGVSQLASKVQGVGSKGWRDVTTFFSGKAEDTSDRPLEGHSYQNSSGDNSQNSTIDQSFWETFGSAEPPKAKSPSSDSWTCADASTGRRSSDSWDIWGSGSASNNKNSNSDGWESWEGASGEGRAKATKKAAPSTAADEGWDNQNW
Active calls of the source: *; . = no result shown.

SMILES	NPR1 activator	ASAP1 inh	ARFGAP1 inhibitor	core dimer inh	CTSL1 counter	GC-B act	ARFGAP1 confirm
COc1cc(/C=N/NC(=O)c2ccc(Cl)c(S(N)(=O)=O)c2)ccc1OCC(N)=O	6	-9	44*	5	2	1	8
CCN(CC)CCOC(=O)c1ccc(N/C=C(/C#N)c2nc(-c3ccc4c(c3)OCO4)cs2)cc1	4	8	32*	3	3	2	73*
CCOC(=O)CNc1nc(Cl)nc(N2CCCCC2)n1	4	0	-6	1	1	2	.
CC1(C)Cc2ccccc2-c2nnc(SCC(=O)N3CCc4ccccc43)n21	-6	22	27*	11	0	-10	24
COc1cc2oc(-c3ccc(O)cc3)cc(=O)c2c(O)c1OC	0	8	36*	0	-2	-3	8
COc1ccc(N(CC(=O)NCc2ccc3c(c2)OCO3)S(=O)(=O)c2c(C)nn(C)c2C)cc1	-8	6	3	2	0	-5	.
Clc1ccc2c(N/N=C/c3cccc(Br)c3)ccnc2c1	-1	16	38*	3	2	-5	63*
COc1cccc(-c2nc(NCc3ccco3)c3ccccc3n2)c1O	24	14	8	2	-3	23	.
COc1ccc2nc(NC(=O)Cn3cnc4ccccc4c3=O)sc2c1	5	7	27*	1	2	0	8
CC1(C)CC(C(CC(=O)O)c2ccccc2)CCO1 (stereo not given)	-3	-2	4	-11	1	2	.
CC(C)N1CCC(N2CCN(Cc3cc(F)ccc3-n3cccn3)CC2CCO)CC1 (stereo not given)	-1	-13	7	-1	1	6	.
C/C(=N/NC(=O)c1cccs1)c1ccc(NC(=O)COc2ccc(Cl)cc2Cl)cc1	1	9	38*	32	1	0	53*
CCC(/C=C1\Sc2ccc(OC)cc2N1CC)=C\c1sc2ccc(OC)cc2[n+]1CCCS(=O)(=O)[O-]	3	14	24	-368	-2	6	.
COc1cccc(-c2nnc3sc(-c4ccccn4)nn23)c1	5	23	41*	7	2	7	45*
COC(=O)C1=C(C)OC(N)=C(C#N)C1c1ccccc1 (stereo not given)	-1	4	-14	0	0	-4	.
CC(=O)c1ccc(-c2cnc3c(NC=O)cc(-c4ccc(C(=O)NC5CC5)cc4)cn23)cc1	9	12	-5	.	.	10	.
COc1cccc(C(=O)Nc2cccc(-c3nnc(-c4ccco4)o3)c2)c1	3	9	7	18	3	-1	.
C=CCn1c(C)nnc1SCC(=O)Nc1ccccc1C(=O)NC1CC1	3	4	25*	.	.	6	-3
CCOc1cc(/C=C2\SC(=N)N(c3nonc3N)C2=O)ccc1OCCN1CCOCC1	4	23	32*	-6	5	4	38*
COc1cc(C(=O)Nc2ccc(S(=O)(=O)Nc3ncccn3)cc2)c([N+](=O)[O-])cc1OC	2	5	-9	-1	-2	2	.
COc1ccc(Cl)cc1C(=O)NCCCN1CCOCC1	-1	-3	1	4	-2	7	.
COc1ccccc1N1CCN(C(=O)c2cc3n(n2)C(C(F)(F)F)CC(c2ccco2)N3)CC1 (stereo not given)	3	0	30*	2	1	7	-3
O=C(CSCC(=O)Nc1nc(-c2ccc3c(c2)OCO3)cs1)Nc1nccs1	14	9	-4	-1	4	-2	.
CNC(=O)COc1ccc(Nc2nnc(-c3ccc(C)c(S(N)(=O)=O)c3)c3ccccc23)cc1	3	4	0	-1	5	0	.

Assay outcomes (PubChem BioAssay)
